Columns and labels:
[1] = biological target: T1, Urease subunit alpha/Urease subunit beta (Helicobacter pylori (strain ATCC 700392 / 26695) (Campylobacterpylori), UniProt P69996); assay: Inhibition of cell free Helicobacter pylori ATCC 43504 urease assessed as reduction in ammonia production by indophenol based Berthelot color reaction method
In short: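 H. pylori ATCC 43504 grown 24 h at 37 °C, microaerobic (5% O2, 10% CO2, 85% N2), in Brucella broth with 10% heat-inactivated horse serum. Cells (2.0 × 10⁸ CFU/mL) pelleted at 5000 g, 4 °C, washed twice in PBS pH 7.4, stored at −80 °C, then sonicated 60 s in water with protease inhibitors. Extract preincubated with compound 1.5 h at room temperature; ammonia measured by indophenol method.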

[2] = biological target: T1, Urease subunit alpha/Urease subunit beta; assay: Inhibition of urease in intact Helicobacter pylori ATCC 43504 assessed as reduction in ammonia production by indophenol based Berthelot color reaction method
In short: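 H. pylori grown 24 h at 37 °C in Brucella broth with 10% heat-inactivated horse serum under microaerobic gas (5% O₂, 10% CO₂, 85% N₂). Cells harvested, washed twice in PBS pH 7.4, and resuspended to 4.0 × 10⁷ CFU/mL. Suspension pre-incubated with compound for 1.5 h at room temperature. Ammonia production measured by the indophenol (Berthelot) method.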

T1 sequence (P69996 whole entry): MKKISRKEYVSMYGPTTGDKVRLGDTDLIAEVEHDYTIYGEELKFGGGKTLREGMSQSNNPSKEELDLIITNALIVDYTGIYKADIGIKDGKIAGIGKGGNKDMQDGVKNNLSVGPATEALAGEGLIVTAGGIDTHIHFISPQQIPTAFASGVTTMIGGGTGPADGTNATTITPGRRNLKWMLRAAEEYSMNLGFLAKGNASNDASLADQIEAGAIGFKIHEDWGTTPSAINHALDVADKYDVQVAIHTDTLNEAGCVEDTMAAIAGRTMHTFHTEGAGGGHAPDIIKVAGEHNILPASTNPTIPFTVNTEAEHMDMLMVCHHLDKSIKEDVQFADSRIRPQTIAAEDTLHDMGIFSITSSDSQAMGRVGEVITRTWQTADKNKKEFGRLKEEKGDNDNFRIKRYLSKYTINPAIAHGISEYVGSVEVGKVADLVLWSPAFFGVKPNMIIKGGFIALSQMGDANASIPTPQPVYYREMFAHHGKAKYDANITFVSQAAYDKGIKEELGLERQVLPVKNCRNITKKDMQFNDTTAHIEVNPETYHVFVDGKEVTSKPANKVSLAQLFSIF
T1 sequence (P14916 whole entry, further chain): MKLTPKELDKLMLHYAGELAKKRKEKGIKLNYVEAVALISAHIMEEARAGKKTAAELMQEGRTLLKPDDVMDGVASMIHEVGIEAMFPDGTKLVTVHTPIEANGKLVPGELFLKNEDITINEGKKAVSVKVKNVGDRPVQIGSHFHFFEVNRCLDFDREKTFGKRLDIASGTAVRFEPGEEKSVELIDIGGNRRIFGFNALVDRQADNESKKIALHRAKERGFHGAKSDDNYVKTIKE

SMILES	IC50 [1] [µM]	IC50 [2] [µM]
COc1ccc(CCc2ccc(Cl)cc2)cc1OC	254	
Oc1ccc(CCc2ccc(Br)cc2)c(O)c1O	48	
Oc1ccc(CCc2cccc(Cl)c2)c(O)c1O	50	
Oc1ccc(CCc2cccc(Br)c2)c(O)c1O	52	
Oc1ccc(CCc2ccc(Cl)cc2)cc1O	8.3	50.1
Oc1ccc(CCc2cccc(Cl)c2)cc1O	15.7	94.7
CCc1ccc(O)c(O)c1O	34	
CCCCc1ccc(O)c(O)c1O	79	
CCCCCCc1ccc(O)c(O)c1O	91	
CCCCCCCCc1ccc(O)c(O)c1O	103	
CCCCCCCCCCc1ccc(O)c(O)c1O	124	
Oc1ccc(CCc2ccc(F)cc2)cc1O	6.2	32.4
Oc1ccc(CCc2ccc(O)c(O)c2)cc1	1.5	4.2
Oc1ccc(CCc2ccc(F)cc2)c(O)c1O	43	
Oc1ccc(CCc2ccc(Cl)cc2)c(O)c1O	47	
Oc1ccc(CCc2cccc(Br)c2)cc1O	16.9	88.9
COc1ccc(CCc2ccc(O)c(O)c2)cc1OC	22.7	
CCc1ccc(O)c(O)c1	4.9	17.3
CCCCc1ccc(O)c(O)c1	7.9	38.1
CCCCCCc1ccc(O)c(O)c1	12.3	77.8
CCCCCCCCc1ccc(O)c(O)c1	58	
COc1ccc(CCc2ccc(O)cc2)cc1OC	204	
COc1ccc(CCc2cccc(Cl)c2)cc1OC	235	
COc1ccc(CCc2ccc(O)c(O)c2O)cc1OC	71	
CCOc1ccc(CCc2ccc(O)c(O)c2O)cc1OCC	69	
CCCCCCCCCCCCc1ccc(O)c(O)c1O	168	
CCCCCCCCCCCCCCc1ccc(O)c(O)c1O	250	
Oc1ccc(CCc2ccc(O)c(O)c2O)cc1	32	
COc1ccc(CCc2ccccc2O)cc1OC	227	
CC(=O)NO [ACETOHYDROXAMIC ACID]	17.2	101
